PMC4229023 (Biomacromolecules, 2014)

Legend:
[1] = Maximum tolerated dose study; format: in vivo, CD-1 mice
How it was run: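 Body weight and survival were checked daily for 2 weeks. MTD was taken as the highest dose causing neither more than 15% body-weight loss nor any death within 2 weeks.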

Plasma pharmacokinetics = format: in vivo; details: 5 mg DOX/kg i.v., female BALB/c mice
[2] = test system: 4T1.2 mouse breast cancer cell line; assay: MTT cytotoxicity; format: cell-based; details: 4T1.2 cells
[3] = test system: HCT-116 human colon carcinoma cell line; assay: MTT cytotoxicity; format: cell-based; details: HCT-116 cells
PC-3 xenografts = details: cited from earlier work

**Q.** Which results are given for `COc1cccc2c1C(=O)c1c(O)c3c(c(O)c1C2=O)C[C@@](O)(C(=O)CO)C[C@@H]3O[C@H]1C[C@H](N)[C@H](O)[C@H](C)O1` [DOX, Doxorubicin]?
**A.** tolerability ([1]; 10 mg/kg DOX): well tolerated; decrease in the body weight ([1]; 15 mg DOX/kg): > 15%; Animal death ([1]; 15 mg DOX/kg i.v., n = 4, listed as free DOX): death of all treated mice; maximum tolerated dose (MTD) ([1]; DOX dose, single i.v. dose, female CD-1 mice, 2 weeks): ~10 mg/kg; Cmax (Plasma pharmacokinetics): 3590 ng/mL; Vd (Plasma pharmacokinetics): 7.34 L/kg; T1/2 (Plasma pharmacokinetics; noncompartmental): 1.74 h; AUC0-inf (Plasma pharmacokinetics; plasma): 3430 ng·h/mL

**Q.** With `CC(C)=CCC/C(C)=C/CC/C(C)=C/CSc1ccccc1C(=O)O` [FTS, S-trans, trans-farnesylthiosalicylic acid] as the molecule, how does the “cytotoxicity of drug-free carriers and FTS” value [2] read?
**A.** Its value is “inhibited the tumor cell growth in a concentration-dependent manner”.

**Q.** And the “cytotoxicity of drug-free carriers and FTS” value [3]?
**A.** The value was “inhibited the tumor cell growth in a concentration-dependent manner”.

**Q.** Which “tumor accumulation (NIRF imaging)” value (PC-3 xenografts) does the source give for `CCCCCCCCCCCCCCCCCCN1C(=CC=CC=CC2=[N+](CCCCCCCCCCCCCCCCCC)c3ccccc3C2(C)C)C(C)(C)c2ccccc21.[O-][Cl+3]([O-])([O-])[O-]` [free DiD dye, 1,1′-dioctadecyl-3,3,3′,3′-tetramethylindodicarbocyanine perchlorate] here?
**A.** Its value is “No obvious tumor accumulation”.
